Test results reported in ChEMBL document CHEMBL4346656, “Synthesis of urea analogues bearing N-alkyl-N'-(thiophen-2-yl) scaffold and evaluation of their innate immune response to toll-like receptors” (Eur J Med Chem, 2019).
pEC50: −log10 of the molar value. Calls of active or inactive are those of the source. The calls are words filed in the database; no cut-off is given here.

How the values were obtained:
Assay type in all cases: cell-based
Toll-like receptor 2 [1] = target: T1, Toll-like receptor 2 (Homo sapiens, UniProt O60603); assay: Agonist activity at human TLR2 expressed in HEK-Blue cells assessed as activation of SEAP incubated for 24 hrs by quanti-blue SEAP assay; conditions: for pEC50: read-out: EC50
In short: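 TLR2 agonism in HEK-Blue hTLR2 cells, 4 × 10⁴/well, pre-cultured 24 h in DMEM/10% FBS at 37 °C, then treated 24 h with compound in fresh DMEM (tested up to 200 μM). Supernatant SEAP was read with QUANTI-Blue at 37 °C for 0.5–1 h, A620. EC50 came from at least three independent repeats.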

[2] = target: Toll-like receptor 4 (Homo sapiens) (UniProt O00206); assay: Agonist activity at human TLR4 expressed in HEK-Blue cells assessed as activation of SEAP at 10 ug/ml incubated for 24 hrs by quanti-blue SEAP assay
Toll-like receptor 2 [3] = target: T1, Toll-like receptor 2; assay: Agonist activity at human TLR2 expressed in HEK-Blue cells assessed as increase in TLR2 expression at 10 uM incubated for 24 hrs by Western blot analysis relative to control
In short: (§1)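 Western blot: HEK-Blue hTLR2 cells, 1.5 × 10⁶/well, were grown 24 h, then treated in serum-free DMEM with compound (0–50 μM) for 24 h. Cells were lysed in RIPA/PMSF, equal lysate loaded, SDS-PAGE, nitrocellulose. Membranes were blocked with 5% milk, probed overnight at 4 °C with rabbit anti-TLR2 (1:2000), then HRP secondary, with GAPDH as loading control. Three independent experiments.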

Toll-like receptor 2 [4] = target: T1, Toll-like receptor 2; assay: Agonist activity at human TLR2 expressed in HEK-Blue cells assessed as NF-kappaB activation at 10 uM incubated for 24 hrs by quanti-blue SEAP assay
In short: (§2)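 HEK-Blue hTLR2 cells (human TLR2 plus NF-κB-driven SEAP reporter in HEK293) were seeded at 4 × 10⁴/well and pre-grown 24 h at 37 °C. They were then exposed 24 h to compound in DMEM, with or without triptolide. SEAP in the supernatant was read with QUANTI-Blue (1:1, 37 °C, 0.5–1 h) at A620. Mean ± SD of three independent experiments.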

[5] = target: Toll-like receptor 4 (Homo sapiens) (UniProt O00206); assay: Agonist activity at human TLR4 expressed in HEK-Blue cells assessed as activation of SEAP up to 100 uM incubated for 24 hrs by quanti-blue SEAP assay
In short: (§3)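 HEK-Blue hTLR3 or hTLR4 cells were seeded at 4 × 10⁴/well and pre-grown 24 h, then incubated 24 h with compound at 0–100 μM. […] SEAP in the supernatant was read by QUANTI-Blue at OD620.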

Toll-like receptor 2 [6] = target: T1, Toll-like receptor 2; assay: Agonist activity at human TLR2 expressed in HEK-Blue cells assessed as NF-kappaB activation at 10 uM incubated for 24 hrs in presence of NF-kappaB inhibitor, triptolide by quanti-blue SEAP assay; in short: as §2
[7] = target: T2, Toll-like receptor 1/2 (Homo sapiens) (UniProt O60603+Q15399); assay: Agonist activity at human TLR1/2 expressed in HEK-Blue cells assessed as activation of SEAP at 0.5 uM incubated for 24 hrs by quanti-blue SEAP assay in presence of Anti-hTLR2-IgA
In short: (§4)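 HEK-Blue hTLR2 cells (endogenous TLR1 and TLR6) were seeded at 4 × 10⁴/well in DMEM with 10% FBS and grown 24 h at 37 °C. The medium was then replaced with DMEM holding 0.5 μM compound plus anti-hTLR1-IgG, anti-hTLR2-IgA or anti-hTLR6 antibody (0–10 μg/mL) for 24 h. Supernatant was mixed 1:1 with QUANTI-Blue for 0.5–1 h at 37 °C and A620 read.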

[8] = Cytotoxicity against human HEK-Blue cells transfected with hTLR2 assessed as cell viability upto 100 uM incubated for 24 hrs by CCK8 assay
In short: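 HEK-Blue hTLR2 cells, 4 × 10⁴/well, were pre-cultured 24 h in DMEM/10% FBS at 37 °C, then exposed to compound for 24 h at 37 °C. Half the medium was removed, CCK-8 added, and incubation run 1–4 h at 37 °C before reading A450. Mean ± SD of three independent experiments.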

TLR2/TLR6 (Homo sapiens) = TLR2/TLR6 (Homo sapiens) (UniProt O60603+Q9Y2C9); assay: Agonist activity at human TLR2/6 expressed in HEK-Blue cells assessed as activation of SEAP at 0.5 uM incubated for 24 hrs by quanti-blue SEAP assay in presence of Anti-hTLR6-IgG; in short: as §4
Toll-like receptor 2 [9] = target: T1, Toll-like receptor 2; assay: Agonist activity at human TLR2 expressed in HEK-Blue cells assessed as increase in TLR2 expression at 0.1 uM incubated for 24 hrs by Western blot analysis relative to control; in short: as §1
[10] = target: T2, Toll-like receptor 1/2 (Homo sapiens); assay: Agonist activity at human TLR1/2 expressed in HEK-Blue cells assessed as activation of SEAP at 0.5 uM incubated for 24 hrs by quanti-blue SEAP assay in presence of Anti-hTLR1-IgG; in short: as §4
[11] = target: Toll-like receptor 3 (Homo sapiens) (UniProt O15455); assay: Agonist activity at human TLR3 expressed in HEK-Blue cells assessed as activation of SEAP up to 100 uM incubated for 24 hrs by quanti-blue SEAP assay; in short: as §3
Toll-like receptor 2 [12] = target: T1, Toll-like receptor 2; assay: Agonist activity at human TLR2 in PMA differentiated THP-1 cells assessed as TNF-alpha production incubated for 4 hrs by ELISA
In short: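 THP-1 cells (2.5 × 10⁵/mL) were differentiated with 100 nM PMA in RPMI/10% FBS for 24 h at 37 °C, 5% CO₂. They were washed, rested 24 h in fresh medium, then treated 4 h with compound in serum-free RPMI. Supernatant TNF-α was measured by sandwich ELISA against recombinant standards, duplicate samples. Mean ± SD, three independent experiments.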

T1 sequence (O60603 whole entry): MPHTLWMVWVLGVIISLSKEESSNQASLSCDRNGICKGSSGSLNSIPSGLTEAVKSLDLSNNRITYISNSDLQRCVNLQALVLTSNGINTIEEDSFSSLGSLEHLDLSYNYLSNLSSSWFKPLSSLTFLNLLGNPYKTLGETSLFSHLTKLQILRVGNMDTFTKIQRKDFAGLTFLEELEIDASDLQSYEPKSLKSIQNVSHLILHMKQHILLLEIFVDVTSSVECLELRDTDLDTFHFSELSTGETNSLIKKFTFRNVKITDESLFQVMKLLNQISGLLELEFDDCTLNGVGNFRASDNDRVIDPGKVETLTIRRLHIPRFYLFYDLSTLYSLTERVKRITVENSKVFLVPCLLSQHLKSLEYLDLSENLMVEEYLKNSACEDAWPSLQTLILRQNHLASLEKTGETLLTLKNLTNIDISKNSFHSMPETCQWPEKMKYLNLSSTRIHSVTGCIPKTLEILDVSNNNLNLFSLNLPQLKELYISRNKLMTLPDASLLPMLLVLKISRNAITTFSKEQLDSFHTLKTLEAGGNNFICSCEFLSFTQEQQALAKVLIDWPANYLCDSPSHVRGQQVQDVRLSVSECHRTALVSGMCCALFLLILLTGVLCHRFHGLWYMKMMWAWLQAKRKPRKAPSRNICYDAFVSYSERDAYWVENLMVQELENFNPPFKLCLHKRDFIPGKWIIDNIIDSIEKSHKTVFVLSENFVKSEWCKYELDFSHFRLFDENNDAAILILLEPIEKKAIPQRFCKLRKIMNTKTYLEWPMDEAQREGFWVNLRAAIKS
Toll-like receptor 4 (Homo sapiens), sequence (O00206 whole entry): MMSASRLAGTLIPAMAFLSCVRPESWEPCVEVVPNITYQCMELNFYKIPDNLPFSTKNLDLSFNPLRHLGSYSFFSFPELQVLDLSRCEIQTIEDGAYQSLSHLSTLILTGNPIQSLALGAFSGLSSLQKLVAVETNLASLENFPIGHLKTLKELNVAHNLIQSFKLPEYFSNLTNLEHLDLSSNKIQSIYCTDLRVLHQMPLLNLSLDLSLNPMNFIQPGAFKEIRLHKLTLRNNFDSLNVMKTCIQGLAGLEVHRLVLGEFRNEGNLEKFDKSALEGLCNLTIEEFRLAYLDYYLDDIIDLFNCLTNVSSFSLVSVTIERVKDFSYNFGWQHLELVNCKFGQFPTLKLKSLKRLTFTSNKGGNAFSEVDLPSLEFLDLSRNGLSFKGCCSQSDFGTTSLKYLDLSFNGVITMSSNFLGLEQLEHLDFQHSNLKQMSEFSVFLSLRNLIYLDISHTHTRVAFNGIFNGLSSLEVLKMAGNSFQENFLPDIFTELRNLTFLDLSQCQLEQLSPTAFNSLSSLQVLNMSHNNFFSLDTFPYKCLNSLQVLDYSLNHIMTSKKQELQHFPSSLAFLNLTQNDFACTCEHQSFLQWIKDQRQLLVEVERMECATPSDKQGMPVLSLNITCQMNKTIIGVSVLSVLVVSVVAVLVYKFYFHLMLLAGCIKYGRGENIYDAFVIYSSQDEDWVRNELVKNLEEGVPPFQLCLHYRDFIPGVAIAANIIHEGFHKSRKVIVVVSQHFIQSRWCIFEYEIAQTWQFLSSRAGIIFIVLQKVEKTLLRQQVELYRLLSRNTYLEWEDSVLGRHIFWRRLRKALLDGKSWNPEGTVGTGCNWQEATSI
Toll-like receptor 3 (Homo sapiens), sequence (O15455 whole entry): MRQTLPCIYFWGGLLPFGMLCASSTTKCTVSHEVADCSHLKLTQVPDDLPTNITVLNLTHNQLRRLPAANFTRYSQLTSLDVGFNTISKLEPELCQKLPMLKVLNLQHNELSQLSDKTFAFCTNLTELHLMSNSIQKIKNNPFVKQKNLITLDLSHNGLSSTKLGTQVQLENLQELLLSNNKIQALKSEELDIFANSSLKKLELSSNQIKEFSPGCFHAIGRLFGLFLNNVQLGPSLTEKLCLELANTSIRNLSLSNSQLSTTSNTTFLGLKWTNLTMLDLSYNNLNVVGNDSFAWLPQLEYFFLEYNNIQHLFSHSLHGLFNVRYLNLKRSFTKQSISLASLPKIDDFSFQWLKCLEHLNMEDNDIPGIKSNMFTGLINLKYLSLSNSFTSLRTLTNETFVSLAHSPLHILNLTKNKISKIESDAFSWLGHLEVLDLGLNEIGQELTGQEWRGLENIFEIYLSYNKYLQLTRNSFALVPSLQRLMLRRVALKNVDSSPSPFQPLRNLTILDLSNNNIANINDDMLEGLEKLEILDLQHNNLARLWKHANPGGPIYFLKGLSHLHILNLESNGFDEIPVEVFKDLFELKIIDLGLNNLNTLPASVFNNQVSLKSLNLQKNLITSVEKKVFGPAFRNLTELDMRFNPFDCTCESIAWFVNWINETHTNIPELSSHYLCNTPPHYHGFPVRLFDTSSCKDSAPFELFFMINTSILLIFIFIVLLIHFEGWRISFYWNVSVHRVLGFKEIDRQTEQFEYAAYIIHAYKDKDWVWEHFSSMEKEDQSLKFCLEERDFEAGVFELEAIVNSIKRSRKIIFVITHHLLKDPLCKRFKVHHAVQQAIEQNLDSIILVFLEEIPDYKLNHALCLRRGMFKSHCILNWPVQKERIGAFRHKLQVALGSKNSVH

Compound	pEC50 (Toll-like receptor 2 [1])	EC50 (Toll-like receptor 2 [1])	further results
CC(C)OC(=O)c1c(NC(=O)N2CCN(c3ccccc3)CC2)sc2c1CCC2		Not Active	
CCCCCC1CCc2c(sc(NC(=O)N3CCN(C)CC3)c2C(=O)OC)C1 (stereo unspecified)		Not Active	
CCCOC(=O)c1c(NC(=S)N2CCN(C)CC2)sc2c1CCCC2		Not Active	
CC(C)OC(=O)c1c(NC(=S)N2CCN(c3ccccc3)CC2)sc2c1CCC2		Not Active	
CC(C)OC(=O)c1c(NC(=S)N2CCN(C)CC2)sc2c1CCCC2	4.34		
CC(C)OC(=O)c1c(NC(=S)N2CCNCC2)sc2c1CCC2		Not Active	
CC(=O)N1CCN(C(=S)Nc2sc3c(c2C(=O)OC(C)C)CCC3)CC1		Not Active	
CCOC(=O)c1c(NC(=O)N2CCOCC2)sc2c1CCC2		Not Active	
CC(C)OC(=O)c1c(NC(=S)N2CCN(C)CC2)sc2c1CCC2	4.79		
CCOC(=O)c1c(NC(=O)N2CCCCC2)sc2c1CCC2		Not Active	
CCOC(=O)c1c(NC(=S)N2CCN(C(C)=O)CC2)sc2c1CCC2		Not Active	
CC(C)OC(=O)c1c(NC(=S)N2CCN(C)CC2)sc2c1CCCCC2		Not Active	
CCOC(=O)c1c(NC(=S)N2CCN(C)CC2)sc2c1CCCC2	5.19		
CCOC(=O)c1c(NC(=O)N2CCN(CC)CC2)sc2c1CCC2	5.07		
CCN1CCN(C(=O)Nc2sc3c(c2C(=O)OC(C)C)CCC3)CC1		Not Active	
COC(=O)c1c(NC(=O)N2CCN(C)CC2)sc2c1CCC(C)C2 (stereo unspecified)	4.93		
CCOC(=O)c1c(NC(=S)N2CCN(c3ccccc3)CC2)sc2c1CCC2		Not Active	

The next lines start with results.

pEC50 (Toll-like receptor 2 [1])	EC50 (Toll-like receptor 2 [1])	Compound	further results
5.88		COC(=O)c1c(NC(=O)N2CCN(C)CC2)sc2c1CCCCC2	
6.80		COC(=O)c1c(NC(=O)N2CCN(C)CC2)sc2c1CCCC2	Activity [2]: inactive; fold change (FC) (Toll-like receptor 2 [3]): 8; Activity (Toll-like receptor 2 [4]): Active; Activity [5]: inactive; Activity (Toll-like receptor 2 [6]): inactive; Activity [7]: inactive; Activity [8]: Non-Toxic; Activity (TLR2/TLR6 (Homo sapiens)): Active; fold change (FC) (Toll-like receptor 2 [9]): > 5; Activity [10]: inactive; Activity [11]: inactive; Activity (Toll-like receptor 2 [12]): Dose-dependent effect
4.85		CCCOC(=O)c1c(NC(=O)N2CCN(C)CC2)sc2c1CCC2	
6.25		CCOC(=O)c1c(NC(=O)N2CCN(C)CC2)sc2c1CCC2	
5.34		CC(C)OC(=O)c1c(NC(=O)N2CCN(C)CC2)sc2c1CCC2	
	Not Active	CCOC(=O)c1c(NC(=O)N2CCN(CCO)CC2)sc2c1CCC2	
6.46		CCOC(=O)c1c(NC(=O)N2CCN(C)CC2)sc2c1CCCC2	
5.46		CCOC(=O)c1c(NC(=S)N2CCN(C)CC2)sc2c1CCC2	
	Not Active	CN1CCN(C(=O)Nc2sc3c(c2C(=O)O)CCC3)CC1	
5.18		CCCOC(=O)c1c(NC(=O)N2CCN(C)CC2)sc2c1CCCC2	
	Not Active	CCOC(=O)c1c(NC(=O)N2CCN(C(C)=O)CC2)sc2c1CCC2	
6.35		COC(=O)c1c(NC(=O)N2CCN(C)CC2)sc2c1CCC2	
